Screening data from PubChem BioAssay.
UHRF1 binding – blocks human UHRF1 binding to methylated DNA; Q96T88; inhibition, % at 4.4 µM; AID 687016; UHRF1 binding to methylated oligo, TR-FRET; actives 0.75% (n = 370,000); in the data active = inhibition above about 21%;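 note: UHRF1 SRA domain binding a hemimethylated CpG hairpin DNA probe; 0% = median of test compound wells and 100% = reference inhibitor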
TDP2 inh – blocks human TDP2 phosphodiesterase activity; O95551; recombinant TDP2, T5PNP hydrolysis, p-nitrophenol absorbance 415 nm; inhibition, % at 12.8 µM; actives 0.34% (n = 370,000); AID 720702;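 active = inhibition above the mean of all tested compounds plus 3 SD, set per campaign, cut at about 25% in these data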;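 note: 0% = DMSO with enzyme and 100% = buffer with substrate but no TDP2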
Target sequence (O95551 whole entry, looked up): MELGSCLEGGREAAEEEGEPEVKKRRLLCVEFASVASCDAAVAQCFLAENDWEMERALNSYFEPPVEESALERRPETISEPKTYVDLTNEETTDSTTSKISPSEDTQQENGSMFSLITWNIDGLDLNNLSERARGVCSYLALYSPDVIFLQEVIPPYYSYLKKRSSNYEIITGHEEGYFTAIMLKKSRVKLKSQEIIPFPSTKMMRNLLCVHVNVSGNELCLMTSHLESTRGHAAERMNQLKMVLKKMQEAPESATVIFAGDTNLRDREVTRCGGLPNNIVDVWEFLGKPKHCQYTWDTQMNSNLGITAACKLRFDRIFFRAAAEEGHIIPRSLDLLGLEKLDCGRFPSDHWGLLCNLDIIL
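Evaluation: % inhibition relative to enzyme-containing and enzyme-free wells. Material: recombinant human TDP2. Benchmarks: enzyme-free and DMSO wells. Timing: enzyme reaction with compound for 2 h at 37 °C. Compound dosing: 12.8 µM only. Measured by: p-Nitrophenol epi absorbance. Reagent: T5PNP substrate at 5 mM, a TopII-DNA adduct mimic. Replication: single well per compound.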
LEDGF integ inh – blocks HIV-1 LEDGF/p75-dependent DNA integration | inhibition, % at 3.7 µM | AID 743269 | TR-FRET IN-LEDGF/p75 DNA integration, Eu/Cy5 | actives 0.64% (n = 370,000);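 active = inhibition above the screen-wide mean plus 3 SD, cut at about 13% in these data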;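 note: signal is the Cy5 over europium emission ratio at 671 and 618 nm; 0% = plate median of compound wells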
Rin1-Abl PPI inh – blocks binding of human Rin1 to Abl | P00519+Q13671 | TR-FRET Rin1/Abl binding, biochemical | inhibition, % at 7.35 µM | actives 0.4% (n = 360,000); in the data active = inhibition above about 5%, passing the limit was not always enough
MBD2 DNA inh – inhibitors of human MBD2 binding to methylated oligonucleotide | TR-FRET | Q9UBB5 | AID 686964 | inhibition, % at 4.4 µM | actives 0.31% (n = 370,000); in the data active = inhibition above about 13%
Active calls of the source: *; nt = not tested or not shown. Only some compounds are listed: those with a hit (about 1.9% of all), similar ones and a draw of the others.

SMILES | UHRF1 binding | TDP2 inh | LEDGF integ inh | Rin1-Abl PPI inh | MBD2 DNA inh
O=C(NC1CCCCCC1)C1CCCN(S(=O)(=O)c2cnc[nH]2)C1 (configuration not stated) | 4 | 10 | 0 | -1 | 3
O=C(CCCOc1ccccc1)Nc1nccs1 | 1 | -2 | -1 | 1 | 2
COC(=O)C1CN(CC(C)C)CCS(=O)(=O)N1Cc1ccc(OC)cc1 (configuration not stated) | 2 | 2 | 7 | nt | 2
O=Cc1ccc(-c2ccccc2C(=O)O)o1 | 3 | -6 | 2 | 3 | -3
Cc1cccc(OCCOC(=O)c2ccc(F)c(S(=O)(=O)N3CCOCC3)c2)c1 | 41* | 10 | -5 | 2 | 6
O=C(N/N=C\c1ccc(F)cc1)c1ccc(F)cc1 | 0 | 6 | -3 | -1 | 4
CN(C)c1nc(N/N=C/c2c[nH]c3ccccc23)nc(N2CCOCC2)n1 | -1 | 1 | 0 | 1 | 5
Cc1ccc2nc(-c3ccc(F)cc3)c(Cc3cccc(Cl)c3)n2c1 | 66* | -7 | 5 | 2 | -5
C=CCN(CC#Cc1ccc(OC)cc1)CC=C | 0 | 8 | 0 | nt | -3
CCCS(=O)(=O)Nc1c(C(=O)OC)[nH]c2ccccc12 | 22* | 12 | 1 | -2 | 8
CN(C(=O)CCc1nnc(CCCCc2ccccc2)o1)C1CC(C)(C)NC(C)(C)C1 | 46* | -3 | 3 | 3 | 7
CCc1ccc(C=NN2CCN(Cc3ccc(C)cc3C)CC2)cc1 | -1 | 8 | 2 | nt | -10
Cn1c(=O)cc(OCC(=O)N2CCN(c3ccccc3Cl)CC2)c2ccccc21 | 19 | 4 | 1 | nt | -7
C[C@@H]1CCN(C2CC2)S(=O)(=O)c2ccc(N3CCC[C@@H]3C)cc2O1 | -3 | 4 | -1 | nt | -8
COC(=O)[C@]12C[C@H](CC(=O)N3CCSCC3)C(=O)N(Cc3ccco3)C1=C[C@H](COCc1ccccc1)O[C@@H]2C | 1 | 0 | 2 | nt | 1
COc1ccccc1CNC(=O)NC1CCN(CC(=O)Nc2ccc3c(c2)OCCO3)CC1 | -2 | 2 | 7 | nt | -6
Cc1ccc(Nc2nc(N)c3ccccc3n2)cc1Cl | 38* | 3 | 0 | -3 | -2
Cc1nc2ccccc2c(=O)n1Cc1ccco1 | 2 | 10 | 3 | -2 | 7
O=C(Nc1ccncc1)c1ccc2c(c1)C(=O)N(C1CCCCC1)C2=O | 26* | 5 | 1 | -3 | 1
N/C(Cc1ccc(Cl)cc1Cl)=N\OC(=O)Cc1cccs1 | 58* | -3 | -6 | 1 | 3
CCOc1ccccc1C1NC(=O)NC(C)=C1C(=O)OC1CCCCC1 (configuration not stated) | 81* | -6 | -4 | 2 | 1
Fc1ccccc1CNc1ccc(Cl)c(Cl)c1 | 25* | -5 | -3 | 3 | 1
CN1CCN(c2ccc3c(c2)Oc2ccccc2CN(Cc2cn(Cc4ccccc4C(F)(F)F)nn2)S3(=O)=O)CC1 | 0 | -2 | -2 | nt | 0
O=C(CCCCCNC(=O)c1ccccc1)N/N=C/c1ccc(O)cc1O | 21* | -3 | -4 | -4 | 11
N#CC(C#N)=Cc1cccn1-c1ccc(C(=O)O)cc1 | 43* | -10 | 6 | 2 | 12
CCCCc1cn([C@@H](CCCCN)C(=O)N2CCNCC2)nn1 | 24* | 2 | 2 | -2 | 6
CC(=O)N1CCCN(C(=O)CCn2nnc3ccccc32)CC1 | 91* | 4 | 0 | nt | -2
COC(=O)[C@]1(CNC(C)=O)CC(=O)N(C)[C@@H]1c1ccccc1 | 1 | 1 | 0 | nt | 0
CC(Cc1c[nH]c2ccccc12)C(=O)O (configuration not stated) | 23* | 5 | 3 | 3 | 12
O=C(O)c1ccc2c(c1)C1C=CCC1C(c1ccncc1)N2 (configuration not stated) | 3 | 2 | 2 | -2 | -1
